Data published in ChEMBL document CHEMBL4043093, “2-Oxo-3, 4-dihydropyrimido[4, 5-d]pyrimidinyl derivatives as new irreversible pan fibroblast growth factor receptor (FGFR) inhibitors” (Eur J Med Chem, 2017).

Assays:
[1] = molecular target: Mitogen-activated protein kinase kinase kinase kinase 5 (Homo sapiens) (UniProt Q9Y4K4); assay: Inhibition of wild-type human partial length MAP4K5 (M1 to P297 residues) expressed in Escherichia coli BL21 assessed as residual activity at 1000 nM after 30 mins by Kinomescan method relative to control
[2] = molecular target: Serine/threonine-protein kinase ULK2 (Homo sapiens) (UniProt Q8IYT8); assay: Inhibition of wild-type human partial length ULK2 (M1 to S301 residues) expressed in HEK293 cells assessed as residual activity at 1000 nM after 30 mins by Kinomescan method relative to control; assay type: cell-based
[3] = molecular target: Serine/threonine-protein kinase PAK 5 (Homo sapiens) (UniProt Q9P286); assay: Inhibition of wild-type human partial length PAK7 (Y400 to H719 residues) expressed in Escherichia coli BL21 assessed as residual activity at 1000 nM after 30 mins by Kinomescan method relative to control
[4] = molecular target: Ephrin type-B receptor 3 (Homo sapiens) (UniProt P54753); assay: Inhibition of wild-type human partial length EPHB3 (Q599 to T928 residues) expressed in Escherichia coli BL21 assessed as residual activity at 1000 nM after 30 mins by Kinomescan method relative to control
[5] = molecular target: Atypical kinase COQ8B, mitochondrial (Homo sapiens) (UniProt Q96D53); assay: Inhibition of wild-type human full length ADCK4 (M1 to S544 residues) expressed in Escherichia coli BL21 assessed as residual activity at 1000 nM after 30 mins by Kinomescan method relative to control
Outline: (§1)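 Single-point screen at a fixed 1 µM, run within a 456-kinase DiscoveRx KINOMEscan panel. Each kinase's read-out is Percent Control, i.e. signal relative to a control without compound. Hits were scored by a Percent Control < 35 cut-off, and an S(35) selectivity score was calculated across the non-mutant kinases.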

[6] = molecular target: Mitogen-activated protein kinase kinase kinase 5 (Homo sapiens) (UniProt Q99683); assay: Inhibition of wild-type human partial length ASK1 (E648 to S964 residues) expressed in Escherichia coli BL21 assessed as residual activity at 1000 nM after 30 mins by Kinomescan method relative to control
[7] = molecular target: Serine/threonine-protein kinase LATS1 (Homo sapiens) (UniProt O95835); assay: Inhibition of wild-type human partial length LATS1 (Q678 to V1130 residues) expressed in Escherichia coli BL21 assessed as residual activity at 1000 nM after 30 mins by Kinomescan method relative to control
[8] = molecular target: Serine/threonine-protein kinase PLK3 (Homo sapiens) (UniProt Q9H4B4); assay: Inhibition of wild-type human partial length PLK3 (A42 to L334 residues) expressed in HEK293 cells assessed as residual activity at 1000 nM after 30 mins by Kinomescan method relative to control; assay type: cell-based
[9] = molecular target: Angiopoietin-1 receptor (Homo sapiens) (UniProt Q02763); assay: Inhibition of wild-type human partial length TIE2 (N804 to T1112 residues) expressed in Escherichia coli BL21 assessed as residual activity at 1000 nM after 30 mins by Kinomescan method relative to control
[10] = test system: Mast/stem cell growth factor receptor Kit (Homo sapiens), P10721 [V559D]; assay: Inhibition of human partial length KIT V559D mutant (Y545 to D952 residues) expressed in Escherichia coli BL21 assessed as residual activity at 1000 nM after 30 mins by Kinomescan method relative to control
Outline: (§2)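 KINOMEscan binding panel of 456 kinases, with the test compound at a single concentration of 1 µM. Read-out is Percent Control.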

[11] = molecular target: Muscle, skeletal receptor tyrosine-protein kinase (Homo sapiens) (UniProt O15146); assay: Inhibition of wild-type human partial length MUSK (M553 to V869 residues) expressed in Escherichia coli BL21 assessed as residual activity at 1000 nM after 30 mins by Kinomescan method relative to control
[12] = molecular target: MAP kinase-interacting serine/threonine-protein kinase 2 (Homo sapiens) (UniProt Q9HBH9); assay: Inhibition of wild-type human partial length MKNK2 (G63 to S388 residues) expressed in HEK293 cells assessed as residual activity at 1000 nM after 30 mins by Kinomescan method relative to control; assay type: cell-based
[13] = test system: Phosphatidylinositol 4,5-bisphosphate 3-kinase catalytic subunit alpha isoform (Homo sapiens), P42336 [E545A]; assay: Inhibition of human partial length PIK3CA E545A mutant (R108 to N1068 residues) expressed in HEK293 cells assessed as residual activity at 1000 nM after 30 mins by Kinomescan method relative to control; assay type: cell-based; outline: as §2
[14] = molecular target: BMP-2-inducible protein kinase (Homo sapiens) (UniProt Q9NSY1); assay: Inhibition of wild-type human partial length BIKE (S34 to N329 residues) expressed in Escherichia coli BL21 assessed as residual activity at 1000 nM after 30 mins by Kinomescan method relative to control
[15] = molecular target: Cyclin-dependent kinase 7 (Homo sapiens) (UniProt P50613); assay: Inhibition of wild-type human full length CDK7 (M1 to L344 residues) expressed in HEK293 cells assessed as residual activity at 1000 nM after 30 mins by Kinomescan method relative to control; assay type: cell-based; outline: as §1
[16] = molecular target: Membrane-associated tyrosine- and threonine-specific cdc2-inhibitory kinase (Homo sapiens) (UniProt Q99640); assay: Inhibition of wild-type human partial length PKMYT1 (A88 to G366 residues) expressed in Escherichia coli BL21 assessed as residual activity at 1000 nM after 30 mins by Kinomescan method relative to control
[17] = molecular target: Serine/threonine-protein kinase WNK1 (Homo sapiens) (UniProt Q9H4A3); assay: Inhibition of wild-type human partial length WNK1 (Q194 to A490 residues) expressed in HEK293 cells assessed as residual activity at 1000 nM after 30 mins by Kinomescan method relative to control; assay type: cell-based
[18] = molecular target: Cyclin-dependent kinase 4 (Homo sapiens) (UniProt P11802); assay: Inhibition of wild-type human full length CDK4 (M1 to E303 residues) expressed in HEK293 cells assessed as residual activity at 1000 nM after 30 mins by Kinomescan method relative to control; assay type: cell-based; outline: as §1
[19] = molecular target: Serine/threonine-protein kinase pim-1 (Homo sapiens) (UniProt P11309); assay: Inhibition of wild-type human partial length PIM1 (A15 to K313 residues) expressed in Escherichia coli BL21 assessed as residual activity at 1000 nM after 30 mins by Kinomescan method relative to control
[20] = molecular target: Receptor tyrosine-protein kinase erbB-2 (Homo sapiens) (UniProt P04626); assay: Inhibition of wild-type human partial length ERBB2 (K646 to V1225 residues) expressed in HEK293 cells assessed as residual activity at 1000 nM after 30 mins by Kinomescan method relative to control; assay type: cell-based
[21] = molecular target: Mitogen-activated protein kinase 9 (Homo sapiens) (UniProt P45984); assay: Inhibition of wild-type human full length JNK2 (M1 to Q382 residues) expressed in HEK293 cells assessed as residual activity at 1000 nM after 30 mins by Kinomescan method relative to control; assay type: cell-based
Outline: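 Single-concentration screen at 1 µM across a 456-kinase KINOMEscan panel. The read-out is Percent Control for each kinase.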

Which Activity [1] does the source give for `COc1cc(OC)c(Cl)c(N2Cc3cnc(Nc4ccc(F)cc4)nc3N(C3CCN(C(=O)/C=C/CN(C)C)CC3)C2=O)c1Cl` here?
The Activity was 82%.

What about the Activity [2] of the same compound?
The Activity was 100%.

And the Activity [3]?
Its Activity is 88%.

And the Activity [4]?
Its Activity is 100%.

And the Activity [5]?
Its Activity is 94%.

And the Activity [6]?
The Activity was 100%.

And the Activity [7]?
The Activity was 100%.

And the Activity [8]?
Its Activity is 99%.

And the Activity [9]?
Its Activity is 26%.

What about the Activity [10] of the same compound?
The Activity was 11%.

What about the Activity [11] of the same compound?
The Activity was 94%.

What about the Activity [12] of the same compound?
The Activity was 86%.

And the Activity [13]?
The Activity was 90%.

And the Activity [14]?
The Activity was 100%.

What about the Activity [15] of the same compound?
The Activity was 100%.

What about the Activity [16] of the same compound?
The Activity was 100%.

And the Activity [17]?
Its Activity is 59%.

What about the Activity [18] of the same compound?
The Activity was 100%.

And the Activity [19]?
The Activity was 97%.

What about the Activity [20] of the same compound?
Its Activity is 96%.

What about the Activity [21] of the same compound?
Its Activity is 92%.
